Publication PMC7947324 (Pharmacology Research & Perspectives, 2021)
“Also recorded” adds a separate entry of the source.

What was measured:
INS‐1 (832/3) cells [1] = assay: Relative gene expression by qPCR in INS‐1; type: cell-based, rat; conditions: for Ptges expression vs. control: 2^ΔΔCt method, AA enrichment alone or 10 ng/ml IL‐1β
INS‐1 (832/3) cells [2] = assay: Membrane phospholipid AA and EPA composition of INS‐1; type: cell-based, rat; conditions: 100 μM AA‐enriched medium, 48 h
INS‐1 (832/3) cells [3] = assay: INS‐1; type: cell-based, rat; conditions: for effect of antagonist on the PGE2 dose–response (GSIS): 10 µM antagonist, PGE2 1 pM to 50 μM; for effect of antagonist on the sulprostone dose–response (GSIS): sulprostone 1 pM to 50 μM; for reduction of GSIS at high concentration compared with PGE2: 50–100 µM; for concentration from which the agonist reduces GSIS / effect of agonist on GSIS (dose–response): agonist alone; for effect of agonist on GSIS (dose–response): 1 pM to 50 or 100 μM, 16.7 mM glucose
Summary of the method: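 INS‐1 (832/3) cells (passage 35 or below) plated and cultured 72 h before GSIS. Agonists tested from 1 pM to 10, 50 or 100 µM, with or without 20 µM EP3 antagonist or 10 µM other EP antagonists. Insulin measured by in‐house ELISA and expressed relative to 16.7 mM glucose. N = 3–5 independent experiments, mean ± SEM, two‐way ANOVA with Holm–Sidak.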

rat EP1 receptor = conditions: cited from earlier work
rat EP3 receptor = conditions: cited from earlier work
mouse DP2 receptor [4] = conditions: ref Table 3; cited from earlier work
mouse DP2 receptor [5] = assay: Published agonism at mouse DP2 receptor; type: biochemical; conditions: from published pKi values of Table 3
INS‐1 (832/3) cells [6] = conditions: cited from earlier work
INS‐1 (832/3) cells [7] = assay: Total insulin content of INS‐1; type: cell-based, rat; conditions: 10 ng/ml, regardless of fatty acid treatment
Summary of the method: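 Cells at 70% confluence were cultured 48 h in medium with 1% fatty acid‐free BSA, with or without 100 μM AA, then 24 h with vehicle or 10 ng/ml IL‐1β. Assay groups were 1.7 mM glucose, 16.7 mM glucose, 16.7 mM + 10 nM agonist, and 16.7 mM + 20 µM EP3 antagonist. Secreted insulin was given as percent of content; content and secretion by in‐house ELISA. N = 3–4, mean ± SEM, two‐way ANOVA with Holm–Sidak.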

INS‐1 (832/3) cells [8] = assay: PGE2 production; type: cell-based, rat; conditions: BSA or AA cultured cells, 10 ng/mL IL‐1β or vehicle

Q: Which “Ptges expression vs. control” value (INS‐1 (832/3) cells [1]) does the source give for `CCCCC/C=C\C/C=C\C/C=C\C/C=C\CCCC(=O)O` [AA, arachidonic acid] here?
A: ~ 3.5 fold

Q: What about the “AA abundance in membrane phospholipids vs controls” value (INS‐1 (832/3) cells [2]) of the same molecule?
A: 4 fold

Q: And the “AA:EPA ratio vs controls” value (INS‐1 (832/3) cells [2])?
A: 25 fold

Q: With `O=C(O)CC/C=C\CC[C@H]1[C@H](N2CCOCC2)C(=O)C[C@H]1OCc1ccc(-c2ccccc2)cc1` [AH2384B] as the molecule, how does the “effect of antagonist on the PGE2 dose–response (GSIS)” value (INS‐1 (832/3) cells [3]) read?
A: excluded from mediating the effect of PGE2 on GSIS

Q: And the “effect of antagonist on the sulprostone dose–response (GSIS)” value (INS‐1 (832/3) cells [3]; 10 μM antagonist)?
A: neither SC51089, AH2384B, SC19220, nor L161,982 affecting the sulprostone dose–response

Q: For `CCC#CC[C@H](C)[C@H](O)C#C[C@@H]1[C@H]2C/C(=C/COCC(=O)O)C[C@H]2C[C@H]1O` [Cicaprost, cicaprost], which “reduction of GSIS at high concentration compared with PGE2” value (INS‐1 (832/3) cells [3]) is on record?
A: nearly reaching the maximal potency of PGE2

Q: And the “concentration from which the agonist reduces GSIS” value (INS‐1 (832/3) cells [3])?
A: 1 µM

Q: With `CC#CCC(C)[C@H](O)/C=C/[C@@H]1[C@H]2C/C(=C/CCCC(=O)O)C[C@H]2C[C@H]1O` (stereo partly drawn) [Iloprost, iloprost] as the molecule, how does the “effect of agonist on GSIS (dose–response)” value (shortened to “effect of agonist on GSIS”) (INS‐1 (832/3) cells [3]) read?
A: dose‐dependently reduces GSIS; also recorded: significantly reduce INS‐1 cell GSIS

Q: And the “agonist type at rat EP1 receptor” value (rat EP1 receptor)?
A: only a partial agonist

Q: What about the “agonist type at rat EP3 receptor” value (rat EP3 receptor) of the same molecule?
A: full agonist

Q: Which “effect of agonist on GSIS” value (INS‐1 (832/3) cells [3]) does the source give for `COc1ccc2c(c1)c(CC(=O)O)c(C)n2C(=O)c1ccc(Cl)cc1` [Indomethacin, indomethacin] here?
A: no significant effect

Q: What about the “effect of agonist on GSIS” value (INS‐1 (832/3) cells [3]; listed as indomethacin) of the same molecule?
A: no effect on GSIS

Q: With `CCCCc1nn(-c2ccccc2C(F)(F)F)c(=O)n1Cc1ccc(-c2ccccc2S(=O)(=O)NC(=O)c2sccc2C)cc1` [L161,982] as the molecule, how does the “effect of antagonist on the PGE2 dose–response (GSIS)” value (INS‐1 (832/3) cells [3]) read?
A: excluded from mediating the effect of PGE2 on GSIS

Q: And the “effect of antagonist on the sulprostone dose–response (GSIS)” value (INS‐1 (832/3) cells [3]; 10 μM antagonist)?
A: neither SC51089, AH2384B, SC19220, nor L161,982 affecting the sulprostone dose–response

Q: Which “effect of antagonist on GSIS reduced by PGD2, PGF2α, cicaprost or U‐46619” value (INS‐1 (832/3) cells [3]; 20 μM L798,106) does the source give for `COc1ccc(Br)cc1S(=O)(=O)NC(=O)/C=C/c1ccccc1Cc1ccc2ccccc2c1` [L798,106] here?
A: fully restores INS‐1 (832/3) GSIS

Q: And the “increase in GSIS vs. 16.7 mM glucose alone” value (INS‐1 (832/3) cells [3]; 20 µM, AA enrichment and 10 ng/ml IL‐1β pretreatment)?
A: ~ 30%

Q: What about the “effect of antagonist alone on GSIS” value (INS‐1 (832/3) cells [3]; 20 µM, no IL‐1β treatment, control and AA‐enriched cells) of the same molecule?
A: no potentiating effect; also recorded: unaffected

Q: What about the “increase of the IC50 for PGE2 (reduction of GSIS) by antagonist” value (INS‐1 (832/3) cells [3]; PGE2 1 pM to 10 μM with and without 20 μM L798,106) of the same molecule?
A: over 100 fold

Q: For `CCCCC[C@H](O)/C=C/[C@H]1C(=O)C[C@H](O)[C@@H]1C/C=C\CCCC(=O)O` [PGD2], which “reduction of GSIS at high concentration compared with PGE2” value (INS‐1 (832/3) cells [3]) is on record?
A: nearly reaching the maximal potency of PGE2

Q: And the “concentration from which the agonist reduces GSIS” value (INS‐1 (832/3) cells [3])?
A: 1 µM

Q: With `CCCCC[C@H](O)/C=C/[C@H]1[C@H](O)CC(=O)[C@@H]1C/C=C\CCCC(=O)O` [PGE2] as the molecule, how does the “potentiation of GSIS” value (INS‐1 (832/3) cells [3]; 10 nM, AA‐enriched cells pretreated with IL‐1β) read?
A: approximately twofold

Q: What about the “effect on GSIS” value (INS‐1 (832/3) cells [3]; 10 nM, IL‐1β‐treated control (BSA) cells) of the same molecule?
A: no further inhibitory effect

Q: What about the “effect on GSIS” value (INS‐1 (832/3) cells [3]; 10 nM, cells without IL‐1β, with or without AA enrichment) of the same molecule?
A: blunts INS‐1 (832/3) GSIS regardless of AA enrichment

Q: What about the “effect of agonist on GSIS” value (INS‐1 (832/3) cells [3]) of the same molecule?
A: reduces INS‐1 (832/3) GSIS in a dose‐dependent manner; also recorded: significantly reduce INS‐1 cell GSIS

Q: And the “maximal reduction in GSIS” value (INS‐1 (832/3) cells [3]; maximal potency)?
A: ~ 60%

Q: And the “agonist type at mouse DP2 receptor” value (mouse DP2 receptor [4])?
A: full agonist

Q: And the “reduced potency at DP2 as compared to EP3” value (mouse DP2 receptor [5])?
A: ~ 3000 fold

Q: With `CC/C=C\C[C@H](O)/C=C/[C@H]1[C@H](O)CC(=O)[C@@H]1C/C=C\CCCC(=O)O` [PGE3] as the molecule, how does the “effect on INS‐1 cell GSIS” value (INS‐1 (832/3) cells [6]) read?
A: significantly reduce INS‐1 cell GSIS

Q: For `CCCCC[C@H](O)/C=C/[C@H]1[C@H](O)CC(=O)[C@@H]1CCCCCCC(=O)O` [PGE 1], which “effect on INS‐1 cell GSIS” value (INS‐1 (832/3) cells [6]) is on record?
A: significantly reduce INS‐1 cell GSIS

Q: Which results are given for `CCCCC[C@H](O)/C=C/[C@@H]1[C@@H](C/C=C\CCCC(=O)O)[C@@H](O)C[C@H]1O` [PGF2α]?
A: reduction of GSIS at high concentration compared with PGE2 (INS‐1 (832/3) cells [3]): nearly reaching the maximal potency of PGE2; concentration from which the agonist reduces GSIS (INS‐1 (832/3) cells [3]): 1 µM

Q: Which “effect of antagonist on the PGE2 dose–response (GSIS)” value (INS‐1 (832/3) cells [3]) does the source give for `CC(=O)NNC(=O)N1Cc2ccccc2Oc2ccc(Cl)cc21` [SC19220] here?
A: neither of two EP1 antagonists, SC19220 or SC51089, affect the PGE2 dose–response

Q: What about the “effect of antagonist on the sulprostone dose–response (GSIS)” value (INS‐1 (832/3) cells [3]; 10 μM antagonist) of the same molecule?
A: neither SC51089, AH2384B, SC19220, nor L161,982 affecting the sulprostone dose–response

Q: With `CS(=O)(=O)NC(=O)CCC/C=C\C[C@H]1C(=O)C[C@@H](O)[C@@H]1/C=C/[C@@H](O)COc1ccccc1` [Sulprostone, sulprostone] as the molecule, how does the “effect of agonist on GSIS” value (INS‐1 (832/3) cells [3]) read?
A: nearly identical results as with PGE2; also recorded: significantly reduce INS‐1 cell GSIS

Q: Which “reduction of insulin content” value (INS‐1 (832/3) cells [7]) does the source give for “IL‐1β: Interleukin‐1β, cytokine used at 10 ng/ml to mimic the diabetic state and induce PGE2 production” here?
A: ~50%

Q: And the Ptger1 expression (INS‐1 (832/3) cells [1]; 10 ng/ml IL‐1β)?
A: unaffected

Q: And the Ptger3 expression upregulation (INS‐1 (832/3) cells [1]; 10 ng/ml IL‐1β)?
A: ~ 6 fold

Q: What about the Ptger4 expression upregulation (INS‐1 (832/3) cells [1]; 10 ng/ml IL‐1β) of the same molecule?
A: ~ 10 fold

Q: And the Ptges2 expression induction (INS‐1 (832/3) cells [1]; 10 ng/ml IL‐1β)?
A: ~ 2 fold

Q: And the Ptges3 expression induction (INS‐1 (832/3) cells [1]; 10 ng/ml IL‐1β)?
A: ~ 2.5 fold

Q: And the Ptgs1 expression induction (INS‐1 (832/3) cells [1]; 10 ng/ml IL‐1β)?
A: 2–4 fold

Q: What about the Ptgs2 expression induction (INS‐1 (832/3) cells [1]; 10 ng/ml IL‐1β) of the same molecule?
A: ~ 10 fold

Q: And the “Ptges expression vs. control” value (INS‐1 (832/3) cells [1])?
A: ~ 100 fold

Q: What about the “substrate‐dependent PGE2 production” value (INS‐1 (832/3) cells [8]) of the same molecule?
A: only induced with IL‐1β treatment

Q: With PF‐04418948 as the molecule, how does the “effect of antagonist on the PGE2 dose–response (GSIS)” value (INS‐1 (832/3) cells [3]) read?
A: no effect

Q: Which “effect of antagonist on the PGE2 dose–response (GSIS)” value (INS‐1 (832/3) cells [3]) does the source give for SC51089 here?
A: neither of two EP1 antagonists, SC19220 or SC51089, affect the PGE2 dose–response

Q: And the “effect of antagonist on the iloprost dose–response curve (GSIS)” value (INS‐1 (832/3) cells [3]; 10 μM antagonist, iloprost 1 pM to 100 μM)?
A: no effect

Q: What about the “effect of antagonist on the sulprostone dose–response (GSIS)” value (INS‐1 (832/3) cells [3]; 10 μM antagonist) of the same molecule?
A: neither SC51089, AH2384B, SC19220, nor L161,982 affecting the sulprostone dose–response
